Values after ≈ are worked out from the molar mass of the structure shown. Active and inactive are the calls of the source. The rule behind the calls is not given here.
Tests used:
Staphylococcus aureus [1] = assay: Antibacterial activity against methicillin-resistant Staphylococcus aureus DB68004 after 24 hrs by broth microdilution method; assay type: functional; conditions: DB68004, 24 h
Outline: (§1)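 Broth microdilution per CLSI in cation-adjusted Mueller−Hinton broth, in tubes. Compounds dissolved in H2O or DMF, then diluted in PBS to 1000 μg/mL stocks. Serial 2-fold dilutions were made, with final DMF 2.5%. Organisms were grown on TSA at 35 °C for 20 h and adjusted to ~5× 10^5 CFU/mL. Tubes were incubated at 35 °C for 24 h. MIC was the lowest concentration with no visible growth versus control. Biological replicates.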

[2] = Cytotoxicity against human Corneal fibroblasts assessed cell viability at 30 uM after 24 hrs by Cell Titer-Glo luminescent assay; assay type: cell-based, Corneal fibroblast; conditions: read-out: Activity
Outline: (§2)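 ATP luminescence viability in human corneal fibroblasts, ~10000 cells per well, duplicate wells. After 24 h exposure the plate is equilibrated 0.5 h at 22 °C before Cell Titer-Glo addition and luminescence read. 1% Triton X-100 serves as positive control, medium-treated cells as negative control. Biological replicates.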

Staphylococcus aureus [3] = assay: Antibacterial activity against methicillin-sensitive Staphylococcus aureus ATCC 29213 after 24 hrs by broth microdilution method; assay type: functional; conditions: ATCC 29213, 24 h; outline: as §1
[4] = Cytotoxicity in human Corneal fibroblasts assessed as LDH release at 80 uM after 24 hrs; assay type: cell-based; conditions: corneal fibroblast
Outline: (§3)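 Human corneal fibroblasts are exposed to test samples for 24 h, and cytotoxicity is read as LDH leakage into the medium. Biological replicates.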

Staphylococcus aureus [5] = assay: Bactericidal activity against methicillin-resistant Staphylococcus aureus DM21455 assessed as log reduction in bacterial count at 4 times MIC up to 30 mins by time kill assay; assay type: functional
Outline: (§4)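 Time-kill. Starting inoculum 10^5−10^6 CFU/mL, exposed to 0.5×, 1×, 2× and 4× MIC at 35 °C. Colonies were counted after 24 h at 35 °C and CFU/mL calculated. Biological replicates.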

Staphylococcus aureus [6] = assay: Antibacterial activity against methicillin-resistant Staphylococcus aureus DM 9808R after 24 hrs by broth microdilution method; assay type: functional; outline: as §1
Staphylococcus aureus [7] = assay: Antibacterial activity against methicillin-resistant Staphylococcus aureus ATCC 700699 infected in C57BL6 mouse corneas assessed as log reduction in bacterial burden at 0.5 % dosed at 1 day post infection administered 5 times daily for 3 days; assay type: functional
Outline: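 C57BL6 mice, 6−8 weeks old, 20−30 g, anesthetized with ketamine/xylazine; four per group. Three 1 mm scratches were made on the right cornea and 10 μL of a 6 × 10^8 CFU/mL MRSA ATCC 700699 suspension was applied. From day 1 post infection, agents in PBS (12 mM, pH 7.2) were given topically 5 times daily for 3 days; PBS alone as control. Corneas were homogenized in 0.9% NaCl with 0.25% BSA and plated on TSA for 48 h at 35 °C.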

Staphylococcus aureus [8] = assay: Antibacterial activity against methicillin-resistant Staphylococcus aureus ATCC 700699 after 24 hrs by broth microdilution method; assay type: functional; conditions: ATCC 700699, 24 h; outline: as §1
Staphylococcus aureus [9] = assay: Antibacterial activity against methicillin-resistant Staphylococcus aureus BAA-38 after 24 hrs by broth microdilution method; assay type: functional; conditions: BAA-38, 24 h; outline: as §1
Staphylococcus aureus [10] = assay: Antibacterial activity against Staphylococcus aureus DM4001R after 24 hrs by broth microdilution method; assay type: functional; outline: as §1
Staphylococcus aureus [11] = assay: Antibacterial activity against Staphylococcus aureus ATCC 29213 infected in C57BL6 mouse keratitis model assessed as log reduction in bacterial burden at 0.5 % administered 4 times daily at 2 hrs interval for 1 day; assay type: functional
Outline: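 C57BL6 mice, 6–8 weeks, 20–30 g, four per group, anesthetized with ketamine/xylazine. Right cornea scratched (three 1 mm cuts), 10 μL of 6×10^8 CFU/mL S. aureus ATCC 29213 in PBS applied topically. From day 1, 0.5% drug in PBS (12 mM, pH 7.2) given 4 times at 2 h intervals. Corneas homogenized in 0.9% NaCl/0.25% BSA, diluted, plated in duplicate on TSA, 48 h at 35 °C.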

[12] = Cytotoxicity against human Corneal fibroblasts assessed cell viability at 80 uM after 24 hrs by Cell Titer-Glo luminescent assay; assay type: cell-based, Corneal fibroblast; conditions: read-out: Activity; outline: as §2
[13] = Cytotoxicity in human Corneal fibroblasts assessed as LDH release at 30 uM after 24 hrs; assay type: cell-based; conditions: corneal fibroblast; outline: as §3
Staphylococcus aureus [14] = assay: Bactericidal activity against methicillin-resistant Staphylococcus aureus DM21455 up to 4 hrs by time kill assay; assay type: functional; outline: as §4
Staphylococcus aureus [15] = assay: Antibacterial activity against methicillin-sensitive Staphylococcus aureus ATCC 6538 after 24 hrs by broth microdilution method; assay type: functional; conditions: ATCC 6538, 24 h; outline: as §1
Staphylococcus aureus [16] = assay: Bactericidal activity against methicillin-resistant Staphylococcus aureus DM21455 assessed as log reduction in bacterial count at 2 times MIC up to 30 mins by time kill assay; assay type: functional; outline: as §4
Lipid bilayer [17] = assay: Membrane permeabilization activity in DOPE/DOPG large unilamellar liposomes assessed as leakage of calcein at 1:8 compound to lipid ratio by fluorescence assay
Outline: (§5)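 Calcein-loaded 100 nm LUVs of DOPE/DOPG (3:1, w/w), made by film hydration in 80 mM calcein, 100 mM NaCl, 50 mM HEPES, 0.3 mM EDTA, pH 7.4. Liposomes 50 μM, 0.5% DMF, room temperature. Read at ex 490/em 520 nm every 2 min for 30 cycles. % leakage normalized to 0.1% Triton X-100 (100%) and 0.5% DMF (0%). Biological replicates.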

Staphylococcus aureus [18] = assay: Antibacterial activity against methicillin-sensitive Staphylococcus aureus DM4299 after 24 hrs by broth microdilution method; assay type: functional; conditions: DM4299, 24 h; outline: as §1
[19] = Cytotoxicity in human Corneal fibroblasts assessed as LDH release at 50 uM after 24 hrs; assay type: cell-based; conditions: corneal fibroblast; outline: as §3
Lipid bilayer [20] = assay: Membrane permeabilization activity in DOPE/DOPG large unilamellar liposomes assessed as leakage of calcein at 1:4 compound to lipid ratio by fluorescence assay; outline: as §5
Staphylococcus aureus [21] = assay: Antibacterial activity against methicillin-resistant Staphylococcus aureus DB57964 after 24 hrs by broth microdilution method; assay type: functional; conditions: DB57964, 24 h; outline: as §1
Staphylococcus aureus [22] = assay: Antibacterial activity against methicillin-sensitive Staphylococcus aureus DM4400R after 24 hrs by broth microdilution method; assay type: functional; outline: as §1
Staphylococcus aureus [23] = assay: Antibacterial activity against methicillin-resistant Staphylococcus aureus DM 21455 after 24 hrs by broth microdilution method; assay type: functional; conditions: DM 21455, 24 h; outline: as §1
Staphylococcus aureus [24] = assay: Antibacterial activity against methicillin-sensitive Staphylococcus aureus ATCC 29737 after 24 hrs by broth microdilution method; assay type: functional; conditions: ATCC 29737, 24 h; outline: as §1
Staphylococcus aureus [25] = assay: Bactericidal activity against methicillin-resistant Staphylococcus aureus DM9808R assessed as log reduction in bacterial count up to 4 hrs by time kill assay; assay type: functional; outline: as §4
Staphylococcus aureus [26] = assay: Antibacterial activity against methicillin-resistant Staphylococcus aureus DB6506 after 24 hrs by broth microdilution method; assay type: functional; conditions: DB6506, 24 h; outline: as §1
Staphylococcus aureus [27] = assay: Antibacterial activity against Staphylococcus aureus ATCC 29213 after 17 passages; assay type: functional
Staphylococcus aureus [28] = assay: Antibacterial activity against methicillin-sensitive Staphylococcus aureus DM4583R after 24 hrs by broth microdilution method; assay type: functional; outline: as §1
Staphylococcus aureus [29] = assay: Antibacterial activity against methicillin-resistant Staphylococcus aureus ATCC 43300 after 24 hrs by broth microdilution method; assay type: functional; conditions: ATCC 43300, 24 h; outline: as §1

COC(=O)[C@H](CCCNC(=N)N)NC(=O)COc1cc(O)c2c(=O)c(OCC(=O)N[C@@H](CCCNC(=N)N)C(=O)OC)c(-c3ccc(OC)cc3)oc2c1CC=C(C)C
MIC (Staphylococcus aureus [1]): 3.13 µg/mL (≈ 3.79 µM) | viability at 24 h, 30 µM [2]: 98.2% | MIC (Staphylococcus aureus [3]): 3.13 µg/mL (≈ 3.79 µM) | Activity [4]: 18.62% | Activity (Staphylococcus aureus [5]): 3 deltalog10CFU/ml | MIC (Staphylococcus aureus [6]): 3.8 µM (≈ 3.13 µg/mL) | Activity (Staphylococcus aureus [7]): 2.95 deltalog10CFU/ml | MIC (Staphylococcus aureus [8]): 3.13 µg/mL (≈ 3.79 µM) | MIC (Staphylococcus aureus [9]): 3.13 µg/mL (≈ 3.79 µM) | MIC (Staphylococcus aureus [10]): 1.9 µM (≈ 1.57 µg/mL) | Activity (Staphylococcus aureus [11]): Active | viability at 24 h, 80 µM [12]: 69.3% | Activity [13]: -2.3% | Activity (Staphylococcus aureus [14]): Dose-dependent effect | MIC (Staphylococcus aureus [15]): 1.56 µg/mL (≈ 1.89 µM) | Activity (Staphylococcus aureus [16]): 3 deltalog10CFU/ml | Activity (Lipid bilayer [17]): 53.5% | MIC (Staphylococcus aureus [18]): 3.13 µg/mL (≈ 3.79 µM) | Activity [19]: 0.05% | Activity (Lipid bilayer [20]): 46% | MIC (Staphylococcus aureus [21]): 3.13 µg/mL (≈ 3.79 µM) | MIC (Staphylococcus aureus [22]): 3.13 µg/mL (≈ 3.79 µM) | MIC (Staphylococcus aureus [23]): 1.9 µM (≈ 1.57 µg/mL) | MIC (Staphylococcus aureus [24]): 1.56 µg/mL (≈ 1.89 µM) | Activity (Staphylococcus aureus [25]): Active | MIC (Staphylococcus aureus [26]): 3.13 µg/mL (≈ 3.79 µM) | Activity (Staphylococcus aureus [27]): Active | MIC (Staphylococcus aureus [28]): 1.56 µg/mL (≈ 1.89 µM) | MIC (Staphylococcus aureus [29]): 1.56 µg/mL (≈ 1.89 µM)

Source: ChEMBL document CHEMBL4011638, “Semisynthetic Flavone-Derived Antimicrobials with Therapeutic Potential against Methicillin-Resistant Staphylococcus aureus (MRSA)” (J Med Chem, 2017)
